High-throughput results (PubChem BioAssay)
Hits are enriched below; roughly 3.1% of the tested compounds scored in any of these assays.
ADAM10 inh: ADAM10 inhibition, QFRET primary screen. O14672. recombinant ADAM10, EDANS/DABCYL FRET peptide cleavage, 3 h. inhibition, % at 7 µM. 370,000 compounds, 0.62% hits. AID 720582;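 active means inhibition above a per-campaign cutoff equal to the mean of compounds falling between control-based bounds plus 3 SD, cut at about 20% in these data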;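 further: 0% = DMSO wells while the 100% control is not disclosed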
MPTP block: blocks calcium-induced mitochondrial swelling; isolated mouse mitochondria, Ca2+ swelling absorbance, 30 min; inhibition, % at 10 µM; 360,000 compounds, 1.4% hits;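 active means inhibition of 50% or more, scaled per plate between neutral and stimulator controls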;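 further: 0% = DMSO wells given calcium and 100% = 1 mM EGTA wells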
aDG glyco up: alpha-DG glycosylation activation | activation, % at 10 µM | AID 624168 | 360,000 compounds, 0.22% hits | Pro5-aDG cells, alpha-DG glycosylation AlphaScreen (IIH6); 0% Pro5, 100% B10-LARGE cell signal;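 active means activation of at least 8% versus controls, or a plate z-score of at least 8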;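 further: Pro5 are CHO cells carrying HIG-tagged alpha-DG that lacks glycosylation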
V-ATPase pH: regulators of yeast V-ATPase proton transport; S. cerevisiae, pHLuorin cytosolic pH fluorescence; response, % at 10 µM; 350,000 compounds, 0.37% hits; in the data active means response mostly above about 7.3%, no sharp cut-off; inactive means mostly below about 5.4%; further: actives read high
ADAM17 inh: inhibitors of human ADAM17; P78536; recombinant ADAM17, EDANS/DABCYL FRET peptide cleavage; inhibition, % at 6.95 µM; 370,000 compounds, 0.83% hits;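 active means inhibition above the mean of compounds lying between control limits plus 3 SD, set per campaign, cut at about 8.5% in these data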;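 further: 0% = DMSO-only wells as the low control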
Target sequence (P78536 215-824 limits assumed): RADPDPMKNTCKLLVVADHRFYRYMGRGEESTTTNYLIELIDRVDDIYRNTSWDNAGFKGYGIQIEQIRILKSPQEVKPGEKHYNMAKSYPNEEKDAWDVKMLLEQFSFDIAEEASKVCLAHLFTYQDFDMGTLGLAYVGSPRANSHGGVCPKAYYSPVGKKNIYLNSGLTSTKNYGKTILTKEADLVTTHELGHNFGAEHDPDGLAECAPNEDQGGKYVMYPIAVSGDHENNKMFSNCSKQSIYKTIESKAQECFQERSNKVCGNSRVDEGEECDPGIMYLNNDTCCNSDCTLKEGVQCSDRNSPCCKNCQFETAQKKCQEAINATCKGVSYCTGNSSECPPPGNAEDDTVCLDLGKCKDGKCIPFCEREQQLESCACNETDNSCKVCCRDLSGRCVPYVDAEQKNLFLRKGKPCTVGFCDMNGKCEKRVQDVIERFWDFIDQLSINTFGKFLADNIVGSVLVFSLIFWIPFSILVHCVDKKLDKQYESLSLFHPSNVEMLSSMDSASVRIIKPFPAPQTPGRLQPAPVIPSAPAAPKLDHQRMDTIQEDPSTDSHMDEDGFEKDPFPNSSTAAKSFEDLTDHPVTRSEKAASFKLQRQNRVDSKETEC
Lipid droplet: modulators of hepatic lipid droplet formation. AML12 mouse hepatocytes, oleate lipid droplets, BODIPY imaging. inhibition, % at 6.5 µM. 240,000 compounds, 0.4% hits;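 active means lipid droplet intensity inhibited by at least 50%, with more than 500 cells counted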
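Assay system: AML12 mouse liver cells | Compound: 6.5 µM single-point dosing | Schedule: Overnight exposure | Technique: Fluorescence imaging, 20x objective, two fields per well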
Rh123 counter: mitochondrial membrane potential, counter-screen; shares compounds with MPTP block; isolated mitochondria, Rhodamine 123 fluorescence; inhibition, % at 10 µM; 5,000 compounds, 78% hits; in the data active means inhibition above about 22%;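 further: 0% = DMSO vehicle and 100% = positive control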
MPTP abs DR: MPTP inhibition, dose response swelling confirmation. shares compounds with MPTP block. isolated mitochondria swelling, absorbance. IC50, µM. 780 compounds, 58% hits; in the data active means IC50 below about 20 µM
MPTP cs DR: counter-screen for mitochondrial permeability transition pore inhibitors, dose response; AID 651564; isolated mitochondria counterscreen, fluorescence read-out; 780 compounds, 49% hits; IC50, µM; shares compounds with MPTP block; in the data active means IC50 below about 80 µM
Active calls of the source: *; i = inactive; · = no result shown.

SMILES | ADAM10 inh | MPTP block | aDG glyco up | V-ATPase pH | ADAM17 inh | Lipid droplet | Rh123 counter | others
CNC(=O)N(O)C1N(NC(=O)Nc2ccccc2)C(=S)SC1(C)C (stereo unspecified) | -4.6 | 2.1 | 0.0 | 4.8 | -4.1 | · | ·
O=C(NC1CCCCN(Cc2ccc(Cl)cc2)C1=O)c1ccc(COc2ccccc2)cc1 (stereo unspecified) | -9.0 | · | · | · | -4.8 | · | ·
CN1CCN(/N=C/c2ccc(-c3ccccc3)cc2)CC1 | 0.5 | 69.8* | 1.2 | -1.0 | -1.2 | 4.1 | -10.9
CCCCCCCCN1C(=O)[C@@H](CC(=O)N2CCCCC2)C[C@@]2(C(=O)OC)C1=C[C@H](COCc1ccccc1)O[C@@H]2C | 0.1 | · | · | · | -1.0 | · | ·
Cc1ccc(CS(=O)(=O)Cc2ccc(C(=O)NCc3cccs3)o2)cc1 | -1.3 | 2.6 | 0.2 | -0.2 | -6.1 | -3.2 | ·
c1ccc(CNc2ncnc3ccccc23)cc1 | 4.1 | 83.6* | 5.3 | 1.6 | 3.9 | -15.6 | 58.5*
Cc1ccc(C2C(C#N)=C(N)SC(N)=C2C#N)cc1 | -45.8 | 54.5* | -0.1 | 0.6 | -10.7 | · | 67.4*
Cc1c(C)n(Cc2ccccc2)c2ncnc(Cl)c12 | 0.7 | 56.4* | 1.3 | -1.8 | 4.8 | -30.7 | 65.2*
COC(=O)[C@]12C[C@H](CC(=O)NCCCN3CCCC3=O)C(=O)N(CCc3ccc(OC)c(OC)c3)C1=C[C@H](C(C)C)O[C@@H]2C1CC1 | -6.3 | · | · | · | -4.3 | · | ·
Fc1ccc(CCNC(=S)Nc2ccc(F)cc2)cc1 | -2.5 | 50.2* | 0.0 | -2.5 | -4.0 | 20.2 | 93.0*
COc1ccc2cc1Oc1ccc(cc1)CC1c3c(cc(OC)c4c3Oc3cc5c(cc3O4)CCNC5C2)CCN1C (stereo unspecified) | · | 77.6* | -1.2 | 1.3 | · | 10.6 | -16.8
O=C(CSc1nnc(CNC(=O)c2ccccc2F)o1)c1ccc(Cl)cc1 | 5.8 | 69.1* | 0.5 | -5.9 | -3.4 | -3.0 | 13.2 | MPTP abs DR=i;MPTP cs DR=25.8*
CC(=O)Nc1ccc(NC(=O)CSc2nnc(-c3cccs3)o2)cc1 | -2.4 | · | · | · | -2.5 | · | ·
OC(CCN1CCCCC1)(c1ccccc1)C1CC2C=CC1C2 (stereo unspecified) | -8.8 | · | · | · | 2.2 | · | ·
CC(C)(C)c1cc(C(=O)NNC(=O)Nc2cccc(Cl)c2)n(Cc2ccccc2)n1 | 0.3 | 71.2* | 0.1 | -1.4 | -1.0 | 0.6 | 79.0*
Cc1csc(NC(=O)Nc2ccc(Cl)cc2)n1 | 7.5 | 73.6* | 0.7 | -0.6 | -2.7 | · | 69.2*
CS(=O)(=O)c1ccc2nc(NC(=O)Nc3ccc(Cl)c(Cl)c3)sc2c1 | 5.7 | 95.4* | -0.1 | 1.0 | -0.1 | -2.5 | 70.8*
COc1ccc(C(C)(O)c2nc(-c3ccccc3)cs2)cc1 (stereo unspecified) | -1.2 | 1.7 | 0.0 | · | 0.7 | · | ·
O=C(Nc1ccc(Cl)cc1)Nc1nnc(Cc2ccc([N+](=O)[O-])cc2)s1 | -3.5 | 82.6* | -0.2 | -2.2 | -2.4 | -0.6 | 63.5*
Cc1ccc(S(=O)(=O)Nc2nc3ccccc3nc2Nc2cccc(S(=O)(=O)N3CCCC3)c2)cc1 | -11.5 | 82.2* | -0.1 | 0.9 | -5.1 | · | 41.1*
COc1cccc(NC(=O)N(Cc2ccco2)C(C)c2cccs2)c1 (stereo unspecified) | -0.8 | 1.4 | 0.5 | -0.2 | 6.2 | 0.5 | ·
CC(=O)c1ccc(NC(=S)NCCc2cccc(Cl)c2)cc1 | 7.3 | 86.5* | 1.5 | 1.3 | 1.8 | -11.0 | 95.4*
CC(=O)c1ccc(NC(=O)Nc2cccc(Cl)c2)cc1 | 8.2 | 101.2* | 0.8 | -0.2 | -1.7 | 8.0 | 88.0*
Cc1ccccc1OCC(=O)Nc1nc2ccccc2[nH]1 | -6.6 | -1.3 | -0.4 | 9.9 | -1.5 | 8.0 | ·
CC(=O)c1cc(-c2ccc(Oc3ccccc3)cc2)c(=O)n2c1CCC2 | -6.3 | · | · | · | -7.4 | · | ·
CN(C)CCCN(C(=O)c1ccc2c(c1)OCCO2)c1nc2cc3c(cc2s1)OCO3 | -5.9 | -1.1 | -0.3 | -2.0 | -2.0 | 1.1 | ·
Fc1ccc(NC(=S)NCc2ccc3c(c2)OCO3)cc1 | 0.1 | 11.4 | 0.1 | 1.6 | -2.2 | 8.2 | ·
COc1ccc(Nc2cc(C)nc(NCc3ccccc3)n2)cc1 | 2.3 | 57.1* | -0.2 | -1.7 | 0.0 | -57.3 | 46.8*
O=C(O)c1ccccc1C(=O)c1ccc(N2CCCC2)c([N+](=O)[O-])c1 | 4.3 | 0.1 | -0.2 | 0.6 | 3.4 | -0.3 | ·
